{
  "source": "ChEMBL document CHEMBL2429803",
  "about": "“Animal toxicity of hairpin pyrrole-imidazole polyamides varies with the turn unit” (J Med Chem, 2013)",
  "key": {"[1]": {"test_system": "Mus musculus", "test": "Acute toxicity in C57BL/6J mouse assessed as moderate atypical tubular regeneration in kidney at 3 to 10 mg/kg, sc after 9 days", "assay_type": "organism-based", "parameters": "dose 3-10 mg/kg, route subcutaneous", "details": "in vivo, 216 h", "summary_of_the_method": "(§1)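 Male C57BL/6J mice, 8 weeks old, received a single sc dose (1, 3 or 10 mg/kg in 25% DMSO/saline, n = 4 per group) and were sacrificed after 9 days. Two representative animals per group were fixed in 10% formalin. Cecum, duodenum, heart, ileum, kidney, liver, lung, pancreas, spleen and stomach were examined blind by a veterinary pathologist and lesions graded mild, moderate or severe.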"}, "[2]": {"test": "Metabolic stability in human liver microsomes after 1 hr by LC/MS/MS analysis", "assay_type": "ADME, Microsome", "details": "read-out: Stability", "summary_of_the_method": "(§2)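 Compound incubated at 37 °C for 60 min with 1 mg/mL human or mouse liver microsomes in 100 mM KH2PO4, 3 mM MgCl2, pH 7.4, with 2 mM NADPH or without it. Stopped with ice-cold methanol, then precipitate removed. Analyzed by LC/MS/MS as % remaining versus time zero. Duplicates.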"}, "[3]": {"test_system": "Mus musculus", "test": "Acute toxicity in C57BL/6J mouse assessed as lesions in stomach at 1 to 10 mg/kg, sc after 9 days", "assay_type": "organism-based", "parameters": "dose 1-10 mg/kg, route subcutaneous", "details": "in vivo, 216 h", "summary_of_the_method": "as §1"}, "[4]": {"test_system": "Mus musculus", "test": "Acute toxicity in C57BL/6J mouse assessed as karyomegaly at 1 mg/kg, sc after 9 days", "assay_type": "organism-based", "parameters": "dose 1 mg/kg, route subcutaneous", "details": "in vivo, 216 h", "summary_of_the_method": "as §1"}, "[5]": {"test": "Metabolic stability in human liver microsomes after 1 hr by LC/MS/MS analysis in presence of NADPH", "assay_type": "ADME, Microsome", "details": "read-out: Stability", "summary_of_the_method": "as §2"}, "[6]": {"test_system": "Mus musculus", "test": "Acute toxicity in C57BL/6J mouse assessed as lesions in GI tract at 1 to 10 mg/kg, sc after 9 days", "assay_type": "organism-based, Gastrointestinal tract", "parameters": "dose 1-10 mg/kg, route subcutaneous", "details": "in vivo, 216 h", "summary_of_the_method": "as §1"}, "[7]": {"test": "Metabolic stability in mouse liver microsomes after 1 hr by LC/MS/MS analysis in presence of NADPH", "assay_type": "ADME, Microsome", "details": "read-out: Stability", "summary_of_the_method": "as §2"}, "[8]": {"test_system": "Mus musculus", "test": "Acute toxicity in C57BL/6J mouse assessed as milder tubular regeneration at 1 mg/kg, sc after 9 days", "assay_type": "organism-based", "parameters": "dose 1 mg/kg, route subcutaneous", "details": "in vivo, 216 h", "summary_of_the_method": "as §1"}, "[9]": {"test_system": "Mus musculus", "test": "Toxicity in C57BL/6J mouse assessed as loss of mobility at 1 mg/kg, sc administered every 3 days for a cycle of 2 injections", "assay_type": "organism-based", "parameters": "dose 1 mg/kg, route subcutaneous", "details": "in vivo, 72 h", "summary_of_the_method": "(§3)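 Male C57BL/6J mice, 3 per group, given 1 mg/kg sc every 3 days. Weight recorded on injection days. Watched for signs of duress. Humane end point was visible duress or weight loss over 15% of starting body weight.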"}, "[10]": {"test_system": "Mus musculus", "test": "Acute toxicity in C57BL/6J mouse assessed as tubular epithelial necrosis and apoptosis in kidney at 3 to 10 mg/kg, sc after 9 days", "assay_type": "organism-based", "parameters": "dose 3-10 mg/kg, route subcutaneous", "details": "in vivo, 216 h", "summary_of_the_method": "as §1"}, "[11]": {"test_system": "Mus musculus", "test": "Toxicity in C57BL/6J mouse assessed as hunched posture at 1 mg/kg, sc administered every 3 days for a cycle of 2 injections", "assay_type": "organism-based", "parameters": "dose 1 mg/kg, route subcutaneous", "details": "in vivo, 72 h", "summary_of_the_method": "as §3"}, "[12]": {"test_system": "Mus musculus", "test": "Acute toxicity in C57BL/6J mouse at 1 mg/kg, sc after 9 days", "assay_type": "organism-based", "parameters": "dose 1 mg/kg, route subcutaneous", "details": "in vivo, 216 h", "summary_of_the_method": "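Single sc injection in male 8-week-old C57BL/6J mice (1, 3 or 10 mg/kg in 25% DMSO/saline; n = 4 per group), followed for 9 days with daily weighing, then sacrifice. Toxicity was assessed by blinded histopathology of two mice per group and by blinded serum ALT, AST, total bilirubin, BUN and creatinine from retroorbital blood of all mice.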"}, "[13]": {"test_system": "Mus musculus", "test": "Toxicity in C57BL/6J mouse assessed as hepatocellular necrosis and apoptosis at 1 mg/kg, sc administered every 3 days for a cycle of 3 injections measured 2 days post last injection", "assay_type": "organism-based", "parameters": "dose 1 mg/kg, route subcutaneous", "details": "in vivo, 48 h", "summary_of_the_method": "(§4)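 Male C57BL/6J mice, 8 weeks old, given 1 mg/kg sc every 3 days for three injections and sacrificed 2 days after the last one. Two mice per group fixed in 10% formalin. A veterinary pathologist, blinded, examined cecum, duodenum, heart, ileum, kidney, liver, lung, pancreas, spleen and stomach. Lesions graded mild, moderate or severe.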"}, "[14]": {"test_system": "Mus musculus", "test": "Acute toxicity in C57BL/6J mouse assessed as hepatocellular necrosis and apoptosis at 1 mg/kg, sc after 9 days", "assay_type": "organism-based", "parameters": "dose 1 mg/kg, route subcutaneous", "details": "in vivo, 216 h", "summary_of_the_method": "as §1"}, "[15]": {"test_system": "Mus musculus", "test": "Acute toxicity in C57BL/6J mouse assessed as lesions in pancreas at 1 to 10 mg/kg, sc after 9 days", "assay_type": "organism-based", "parameters": "dose 1-10 mg/kg, route subcutaneous", "details": "in vivo, 216 h", "summary_of_the_method": "as §1"}, "[16]": {"test_system": "Mus musculus", "test": "Toxicity in C57BL/6J mouse assessed as weight loss at 1 mg/kg, sc administered every 3 days for a cycle of 2 injections", "assay_type": "organism-based", "parameters": "dose 1 mg/kg, route subcutaneous", "details": "in vivo, 72 h", "summary_of_the_method": "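8-week-old male C57BL/6J mice, acclimated 3 days, groups of three, dosed sc in 25% DMSO/saline vehicle once every 3 days, sacrificed 2 days after the last injection. Body weight recorded on injection days and at end point; humane end point set at visible duress or >15% loss of original body weight.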"}, "[17]": {"test_system": "Mus musculus", "test": "Acute toxicity in C57BL/6J mouse assessed as loss of mobility at 3 to 10 mg/kg, sc after 9 days", "assay_type": "organism-based", "parameters": "dose 3-10 mg/kg, route subcutaneous", "details": "in vivo, 216 h", "summary_of_the_method": "(§5)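 Male C57BL/6J mice, 8 weeks old, were acclimated 3 days and then given a single sc injection of 1, 3 or 10 mg/kg in 25% DMSO/saline vehicle (up to 200 μL), n = 4 per group. Weight, behaviour and appearance were monitored daily for 9 days before sacrifice. The humane end point was visible duress or weight loss over 15% of the original.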"}, "[18]": {"test_system": "Mus musculus", "test": "Acute toxicity in C57BL/6J mouse assessed as lesions in lungs at 1 to 10 mg/kg, sc after 9 days", "assay_type": "organism-based", "parameters": "dose 1-10 mg/kg, route subcutaneous", "details": "in vivo, 216 h", "summary_of_the_method": "as §1"}, "[19]": {"test": "Metabolic stability in mouse liver microsomes after 1 hr by LC/MS/MS analysis", "assay_type": "ADME, Microsome", "details": "read-out: Stability", "summary_of_the_method": "as §2"}, "[20]": {"test_system": "Mus musculus", "test": "Acute toxicity in C57BL/6J mouse assessed as diffuse hepatocellular necrosis and apoptosis at 3 to 10 mg/kg, sc after 9 days", "assay_type": "organism-based", "parameters": "dose 3-10 mg/kg, route subcutaneous", "details": "in vivo, 216 h", "summary_of_the_method": "as §1"}, "[21]": {"test_system": "Mus musculus", "test": "Acute toxicity in C57BL/6J mouse assessed as mild lymphoid apoptosis in white pulp of spleen at 3 to 10 mg/kg, sc after 9 days", "assay_type": "organism-based", "parameters": "dose 3-10 mg/kg, route subcutaneous", "details": "in vivo, 216 h", "summary_of_the_method": "as §1"}, "[22]": {"test_system": "Mus musculus", "test": "Acute toxicity in C57BL/6J mouse assessed as lesions in heart at 1 to 10 mg/kg, sc after 9 days", "assay_type": "organism-based", "parameters": "dose 1-10 mg/kg, route subcutaneous", "details": "in vivo, 216 h", "summary_of_the_method": "as §1"}, "[23]": {"test_system": "Mus musculus", "test": "Acute toxicity in C57BL/6J mouse assessed as multifocal bridging hepatocellular necrosis and apoptosis at 3 to 10 mg/kg, sc after 9 days", "assay_type": "organism-based", "parameters": "dose 3-10 mg/kg, route subcutaneous", "details": "in vivo, 216 h", "summary_of_the_method": "as §1"}, "[24]": {"test_system": "Mus musculus", "test": "Acute toxicity in C57BL/6J mouse assessed as hunched posture at 3 to 10 mg/kg, sc after 9 days", "assay_type": "organism-based", "parameters": "dose 3-10 mg/kg, route subcutaneous", "details": "in vivo, 216 h", "summary_of_the_method": "as §5"}, "[25]": {"test_system": "Mus musculus", "test": "Toxicity in C57BL/6J mouse assessed as hyaline droplet accumulation at 1 mg/kg, sc administered every 3 days for a cycle of 3 injections measured 2 days post last injection", "assay_type": "organism-based", "parameters": "dose 1 mg/kg, route subcutaneous", "details": "in vivo, 48 h", "summary_of_the_method": "as §4"}, "[26]": {"test_system": "Mus musculus", "test": "Acute toxicity in C57BL/6J mouse assessed as acute morbidity at 3 to 10 mg/kg, sc after 9 days", "assay_type": "organism-based", "parameters": "dose 3-10 mg/kg, route subcutaneous", "details": "in vivo, 216 h", "summary_of_the_method": "as §5"}},
  "data": [
    {"smiles": "CC(=O)N[C@@H](CNC(=O)c1cc(NC(=O)c2cc(NC(=O)c3cc(NC(=O)c4nccn4C)cn3C)cn2C)cn1C)CC(=O)Nc1cn(C)c(C(=O)Nc2cc(C(=O)Nc3cc(C(=O)Nc4cc(C(=O)NCCCN(C)CCCNC(=O)c5cccc(C(=O)O)c5)n(C)c4)n(C)c3)n(C)c2)n1", "values": [
      {"measurement": "Activity", "setting": "[1]", "result": "Toxic"},
      {"measurement": "remaining at 1 h", "setting": "[2]", "result": "< 5", "unit": "%"},
      {"measurement": "Activity", "setting": "[3]", "result": "Non-toxic"},
      {"measurement": "Activity", "setting": "[4]", "result": "Toxic"},
      {"measurement": "remaining at 1 h", "setting": "[5]", "result": "< 5", "unit": "%"},
      {"measurement": "Activity", "setting": "[6]", "result": "Non-toxic"},
      {"measurement": "remaining at 1 h", "setting": "[7]", "result": "< 5", "unit": "%"},
      {"measurement": "Activity", "setting": "[8]", "result": "Toxic"},
      {"measurement": "Activity", "setting": "[9]", "result": "Toxic"},
      {"measurement": "Activity", "setting": "[10]", "result": "Toxic"},
      {"measurement": "Activity", "setting": "[11]", "result": "Toxic"},
      {"measurement": "Activity", "setting": "[12]", "result": "Non-toxic"},
      {"measurement": "Activity", "setting": "[13]", "result": "Toxic"},
      {"measurement": "Activity", "setting": "[14]", "result": "Toxic"},
      {"measurement": "Activity", "setting": "[15]", "result": "Non-toxic"},
      {"measurement": "Activity", "setting": "[16]", "result": "Toxic"},
      {"measurement": "Activity", "setting": "[17]", "result": "Toxic"},
      {"measurement": "Activity", "setting": "[18]", "result": "Non-toxic"},
      {"measurement": "remaining at 1 h", "setting": "[19]", "result": "< 5", "unit": "%"},
      {"measurement": "Activity", "setting": "[20]", "result": "Toxic"},
      {"measurement": "Activity", "setting": "[21]", "result": "Toxic"},
      {"measurement": "Activity", "setting": "[22]", "result": "Non-toxic"},
      {"measurement": "Activity", "setting": "[23]", "result": "Toxic"},
      {"measurement": "Activity", "setting": "[24]", "result": "Toxic"},
      {"measurement": "Activity", "setting": "[25]", "result": "Toxic"},
      {"measurement": "Activity", "setting": "[26]", "result": "Toxic"}
    ]}
  ]
}
